Assay results published in paper PMC11078046 (JBMR Plus, 2024).

Tests used:
[1] = humans, given intravenously; cited from earlier work
[2] = test system: thyroparathyroidectomized (TPTx) rats; assay: TPTx rat 7-day efficacy study; assay type: in vivo, Sprague–Dawley rats
Method in brief: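 Female TPTx SD rats, 250–300 g, randomised on baseline calcium and weight (n = 12). Daily SC dosing in PBS (1 mL/kg) for 7 days. Day-1 jugular serum drawn from two cohorts at 0, 2, 6, 10, 18 and 24 h; calcium and phosphate measured on a Hitachi 7180. Predose serum on days −6, 4 and 7 assayed by osteocalcin, PINP and CTX-I ELISAs.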

[3] = test system: thyroparathyroidectomized (TPTx) rats; assay: TPTx rat 28-day efficacy study; assay type: in vivo, Sprague–Dawley rats; conditions: daily SC 10 nmol/kg
Method in brief: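 Female thyroparathyroidectomised Crl-CD SD rats, 215–290 g, randomised on baseline serum calcium and body weight after 9 days of acclimation. Daily SC dosing in PBS (1 mL/kg) for 28 days. Jugular serum taken in two alternating cohorts on days 1, 12 and 27 at 0, 2, 6, 10 and 24 h, run on a Hitachi 7180 analyser (n = 5/cohort). Urine n = 10/group. Distal femur BMD by pQCT, n = 10/group.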

With “PTH: endogenous human polypeptide, 84 amino acids in length” as the molecule, how does the plasma half-life [1] read?
The plasma half-life was “less than 10 min”.

B1: PTH(1-84): Recombinant human PTH(1-84), Natpara (Takeda); native parathyroid hormone comparator (protein, UniProt P01270 32-115, looked up)
Parathyroid hormone: SVSEIQLMHNLGKHLNSMERVEWLRKKLQDVHNFVALGAPLAPRDAGSQRPRKKEDNVLVESHEKSLGEADKADVNVLTKAKSQ
modifications: Parathyroid hormone
Which “serum calcium, day 1 after first dose” value ([2]; SC 3 nmol/kg, 0–24 h) does the source give for B1 here?
Its value is “unaffected”.

What about the “bone formation markers osteocalcin and PINP” value ([2]; daily SC 3 nmol/kg, serum, days 4 and 7) of the same molecule?
Its value is “only induced a small increase”.

What about the “serum phosphate, days 4 and 7” value ([2]; daily SC 3 nmol/kg, three timepoints) of the same molecule?
Its value is “only transiently lower serum phosphate at the 2 h timepoints”.

What about the “bone remodeling markers (osteocalcin, CTX, PINP)” value [3] of the same molecule?
Its value is “increased serum concentrations of osteocalcin and CTX, but had only minimal effect on PINP”.

And the “BMD, cortical region of the diaphysis (pQCT)” value ([3]; 28 days)?
Its value is “small but statistically significant decrease in BMD”.

What about the serum calcium ([3]; 28 days, days 1, 12, 27) of the same molecule?
Its serum calcium is “no increase or only small increases in serum calcium”.

And the “BMD, distal femur metaphysis (pQCT)” value ([3]; 28 days, vs TPTx: vehicle)?
Its value is “unchanged or slightly increased”.

And the “urinary calcium (creatinine-normalized)” value ([3]; days 1, 14, 27)?
The value was “not significantly increased”.

What about the serum phosphate ([3]; days 12 and 27) of the same molecule?
Its serum phosphate is “much smaller decrease in serum phosphate”.
